# Measurements collected from several papers.
# Protocols differ between the studies behind these lines.
# Target: Serine/threonine-protein kinase BRSK1 (BRSK1, Homo sapiens, UniProt Q8TDC3)
# Sequence (Q8TDC3 1-778, as in one of the studies): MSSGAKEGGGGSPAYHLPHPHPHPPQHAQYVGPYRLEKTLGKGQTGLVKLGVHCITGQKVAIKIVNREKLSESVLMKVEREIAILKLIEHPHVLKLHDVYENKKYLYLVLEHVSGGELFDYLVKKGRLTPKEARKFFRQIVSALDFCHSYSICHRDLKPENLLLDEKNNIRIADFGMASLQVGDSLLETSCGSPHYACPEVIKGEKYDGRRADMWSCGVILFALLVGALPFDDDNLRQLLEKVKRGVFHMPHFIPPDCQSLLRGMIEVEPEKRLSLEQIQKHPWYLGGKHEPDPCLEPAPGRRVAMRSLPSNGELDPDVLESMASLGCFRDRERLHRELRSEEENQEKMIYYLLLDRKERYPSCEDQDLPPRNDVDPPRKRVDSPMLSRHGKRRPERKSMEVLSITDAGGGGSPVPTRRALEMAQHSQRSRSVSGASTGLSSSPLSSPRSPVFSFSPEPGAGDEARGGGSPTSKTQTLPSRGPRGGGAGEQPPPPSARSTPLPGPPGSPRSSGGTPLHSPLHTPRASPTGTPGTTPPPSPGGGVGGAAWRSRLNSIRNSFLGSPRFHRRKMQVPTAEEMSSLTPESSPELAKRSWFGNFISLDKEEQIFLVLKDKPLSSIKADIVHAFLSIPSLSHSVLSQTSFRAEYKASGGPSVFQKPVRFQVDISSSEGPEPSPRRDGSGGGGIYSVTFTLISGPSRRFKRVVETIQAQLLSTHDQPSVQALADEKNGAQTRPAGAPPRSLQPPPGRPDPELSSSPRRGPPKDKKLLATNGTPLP
Structure (SMILES),read-out,action,method,concentration,endpoint,result
COc1ncccc1-c1cnn2ccc(N3CCN(C(=O)OC(C)C)CC3)nc12,binding,,competition with immobilised ligand,1 µM,remaining binding,93%
Cc1nn(C)cc1-c1nc2c(N3CCN(Cc4ccc(Cl)cc4)CC3)c(Cl)cnc2[nH]1,binding,,competition with immobilised ligand,1 µM,remaining binding,100%
Cn1cc(-c2cc(F)cc(N3CCn4c(cc5c4CCCC5)C3=O)c2CO)cc(Nc2ccc(N3CCN(C4COC4)CC3)cn2)c1=O,enzyme activity,inhibitor,,0.1 µM,inhibition,12%
Nc1ncc(-c2nc(N3CCOCC3)nc(N3CCOCC3)n2)c(C(F)F)n1,binding,,competition with immobilised ligand,10 µM,remaining binding,91%
Cn1cc(-c2cccc(N3CCc4c(sc5c4CC(C)(C)C5)C3=O)c2CO)cc(Nc2ccncn2)c1=O,enzyme activity,inhibitor,,1 µM,inhibition,3%
CC(C)(C)c1cc(C=C(C#N)C#N)cc(Br)c1O,enzyme activity,inhibitor,,0.5 µM,remaining activity,94%
Cn1cncc1[C@@](O)(COc1ccc(C#N)cc1-c1ccc(OC(F)(F)F)cc1)c1ccc(C#N)cc1,cell-free assay,,competition with immobilised ligand,1 µM,remaining binding,86%
O=c1[nH]c2ccccc2n1C1CCN(Cc2ccc(-c3[nH]c4cc5ncnc5cc4nc3-c3ccccc3)cc2)CC1,cell-free assay,,,0.5 µM,remaining signal,98.3%
N#CC1(c2ccccn2)CCN(Cc2cc(C(=O)O)c(=O)n3ccccc23)CC1,cell-free assay,,competition with immobilised ligand,1 µM,remaining binding,100%
